OXTR potentiate – human OXTR potentiation; P30559; 0.061% of 320,000 active; activation, % at 3 µM; CHO-OTR cells, Fluo-8 calcium fluorescence, potentiator mode; 0% = oxytocin EC15, 100% = EC100;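 active means activation above that plate's cutoff, the mean activation of tested compounds plus 3 SD, cut at about 6.6% in these data, passing the limit was not always enough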;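 further: 100% uses oxytocin at 75 nM as the full agonist control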
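Dosing: Single dose, 3.0 µM nominal final compound concentration | Material: Human OTR in CHO cells | Technique: Kinetic Fluo-8 calcium fluorescence | Benchmarks: EC15 oxytocin alone as 0%, 75 nM oxytocin as 100% | Probe or stimulus: Oxytocin at about EC15, sub-maximal agonist stimulus | Incubation: Compound 6 min at room temperature before oxytocin, 100 s read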
OX1R antag-1 – blocks the human orexin 1 receptor; O43613; OX1R-expressing cells, FRET antagonist read-out; inhibition, % at 6.6 µM; 1.8% of 330,000 active; AID 485270; in the data active means inhibition mostly above about 38%, no sharp cut-off; inactive means mostly below about 40%;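 further: 0% = agonist challenge alone and 100% = reference antagonist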
CHO parental Ca – signal in parental CHO cells, OX1R antagonist counter-screen; parental CHO-K1, ATP-induced calcium, Fluo-8 fluorescence; 0.63% of 330,000 active; inhibition, % at 5.6 µM; AID 463079;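 active means inhibition above that plate's mean sample inhibition plus 3 SD, cut at about 26% in these data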;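 further: 0% = ATP-challenged DMSO wells and 100% = DMSO wells without ATP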
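Test system: parental CHO cells; detection: calcium-sensitive Fluo-8 fluorescence; evaluation: percent inhibition of calcium signal; also added: ATP as calcium-mobilizing challenge; repeats: one well per compound; control set: ATP-challenged DMSO wells low, unchallenged DMSO wells high; compound: single nominal dose of 5.6 µM per compound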
OX1R antag-2 – antagonists of human orexin 1 receptor; 0.43% of 330,000 active; CHO/OX1R cells, Fluo-8 calcium fluorescence, orexin A; AID 434989; inhibition, % at 5 µM;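 active means inhibition above its plate's threshold, mean inhibition of all tested compounds on the plate plus 3 SD, cut at about 37% in these data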;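 further: 0% = orexin A challenge wells and 100% = SB-334867-A antagonist wells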
OXTR ag – human OXTR agonism. P30559. CHO-OTR cells, Fluo-8 calcium fluorescence; normalized: DMSO 0%, oxytocin 100%. activation, % at 3 µM. 0.32% of 320,000 active. AID 2435;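 active means activation above the mean of all tested compounds plus 3 SD, cutoff set per screening run, cut at about 20% in these data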;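 further: peak over basal fluorescence ratio from a 100 s FLIPR kinetic read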
V1aR counter – V1a receptor agonism, counter-screen for OXTR agonists | P37288 | CHO-V1R cells, Fluo-8 calcium fluorescence, agonist mode; 0% DMSO, 100% 3 nM vasopressin | activation, % at 3 µM | 0.25% of 320,000 active;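 active means activation above the mean activation of all tested compounds plus 3 SD, per screening run, cut at about 20% in these data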;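 further: signal is peak over basal fluorescence ratio across a 100 second FLIPR read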
Target sequence (P37288 whole entry, looked up): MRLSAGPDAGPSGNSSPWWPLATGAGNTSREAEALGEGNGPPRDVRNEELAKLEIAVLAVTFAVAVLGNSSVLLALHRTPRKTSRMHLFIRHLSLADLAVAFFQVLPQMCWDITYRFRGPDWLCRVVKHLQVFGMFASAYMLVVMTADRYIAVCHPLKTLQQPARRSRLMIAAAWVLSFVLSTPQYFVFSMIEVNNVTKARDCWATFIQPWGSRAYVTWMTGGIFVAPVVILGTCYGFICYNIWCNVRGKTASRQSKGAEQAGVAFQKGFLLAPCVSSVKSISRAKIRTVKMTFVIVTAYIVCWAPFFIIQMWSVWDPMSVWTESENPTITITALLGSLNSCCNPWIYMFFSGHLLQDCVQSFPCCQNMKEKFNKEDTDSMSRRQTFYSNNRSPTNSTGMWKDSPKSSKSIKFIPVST
* = called active by the depositor; . = no result given; ! = a repeat was not active. This is a sample that favours compounds with a hit; in the whole collection about 2.7% have one here.

SMILES	OXTR potentiate	OX1R antag-1	CHO parental Ca	OX1R antag-2	OXTR ag	V1aR counter
C=CC(=O)N1CCCC(Nc2nc(Nc3ccc(N(C)C(=O)CC)cc3C)nc3nc[nH]c23)C1 (configuration not stated)	-1	1	-8	-11	0	1
O=c1cc(/C=C/c2ccccc2)oc2c1ccc1ccccc12	-4	56*	-26	-25	-1	1
CCCCCCCn1c(=O)c(C(=O)OC)c(N)c2ccccc21	-16	60	58*	41*	8	7
CCC(C)NC(=O)COC(=O)c1cc([N+](=O)[O-])ccc1Sc1nc(C)cs1 (configuration not stated)	-10	54*	-15	-19	4	4
COc1ccc(N(CC(=O)NC2CCCC2)C(=O)Cn2nnc(-c3ccc(F)cc3)n2)cc1	-6	5	-12	-13	-1	4
COc1cc(/C=C2\SC(=O)NC2=O)ccc1Oc1cnccn1	-7	21	8	9	0	1
C=C(C)CCC(C)N1CCC(n2nccc2NC(=O)CCOc2ccccc2)CC1 (configuration not stated)	-8	29	-12	-18	-1	-1
COc1ccc(Nc2ccncc2[N+](=O)[O-])cc1	-11	41*	3	-13	0	0
CCOc1ccc2[nH]c3c(N4CCc5ccccc5C4)ncnc3c2c1	-7	13	-16	-9	-3	-2
COc1ccccc1OCCSc1nc2ccccc2n1CCC(=O)O	-9	67*	-1	7	-1	0
O=C(COC(=O)CNC(=O)c1ccco1)Nc1ncc(Cl)cc1Cl	-6	4	12	0	0	1
CCOC(=O)c1ccc(NC(=S)N2CCN(C)CC2)cc1	-1	9	-8	-18	2	1
CSc1ccc(S(=O)(=O)NCC(=O)OCC(=O)NCC2CCCO2)cc1[N+](=O)[O-] (configuration not stated)	-6	56*	-13	3	0	0
Cc1ccc(C)c(COc2coc(CN3CCN(C(=O)c4ccco4)CC3)cc2=O)c1	0	4	1	-21	1	1
O=[N+]([O-])c1ccc2nonc2c1Nc1ccccc1	0	27*	-7	-5	-2	-1
COCCN(CCOC)S(=O)(=O)c1ccc(C(=O)NCCCN2CCOCC2)cc1	-7	13	56*	42	1	0
CCOc1c(Cl)cc(/C=C/C(=O)N(CC)CC(=O)Nc2ccc(NC(C)=O)cc2)cc1OC	5	8	-19	-26	1	1
CS(=O)(=O)O/N=C1\CCCCC1c1ccc([N+](=O)[O-])cc1[N+](=O)[O-] (configuration not stated)	-20	49*	-4	-3	1	0
COc1ccc(Nc2oc(COc3ccc(C)cc3)nc2C#N)cc1	-7	30	38*	13	-2	-1
CC(=O)Oc1ccc(Nc2ccccc2)cc1	-6	50*	-1	-8	-1	2
COc1cc(-c2nnc(COC(=O)C3c4ccccc4Oc4ccccc43)o2)cc(OC)c1OC	-9	43*	-13	-12	-1	1
CCOc1ncccc1C(=O)Nc1ccc2nc(C)sc2c1	-4	76*	-6	-4	-1	0
CS(=O)(=O)NCC(c1ccco1)N1CCN(c2ccc(F)cc2)CC1 (configuration not stated)	-3	11	-10	-12	0	1
Cc1ccccc1-n1nc2c(c1NC(=O)c1cc3ccccc3oc1=O)CS(=O)C2 (configuration not stated)	-2	46*	-14	-14	1	0
N#Cc1ccccc1NC(=O)CSc1nnc(-c2ccccc2O)n1-c1ccccc1	-3	43*	-15	9	-1	0
SMILES	OXTR potentiate	OX1R antag-1	CHO parental Ca	OX1R antag-2	OXTR ag	V1aR counter
COC(=O)c1ccccc1NC(=O)C(C)Oc1ccccc1 (configuration not stated)	-12	16	-31	-28	-2	-2
CCn1cc(C(=O)NCC2CCCO2)c2cc(OC)c(OC)cc2c1=O (configuration not stated)	-6	5	-12	-3	0	0
CC(C)n1c(=NC(=O)c2ccco2)c(C#N)cc2c(=O)n3ccccc3cc21	-3	54*	-10	-24	-2	-1
CNC(=O)c1cc(C(=O)c2ccc(Cl)cc2)c(Br)[nH]1	-7	4	1	-14	0	5
CN(Cc1ccc(Br)s1)C(=O)CNC(=O)c1ccc2c(c1)OCO2	-5	15	-27	2	-1	0
O=C(COc1ccccc1F)NCc1ccc(-n2cccc2)cc1	0	12	-12	-9	-2	0
O=C(NNC(=S)Nc1ccccc1)c1ccc(O)cc1	-10	11	10	-8	0	1
COc1cc(OC)c2cc(C(=O)N/N=C/c3ccccc3O)[nH]c2c1	-4	62*	-9	11	3	6
CN1CCN(c2ccc([N+](=O)[O-])cc2/C=N/NC(=O)c2cccc([N+](=O)[O-])c2)CC1	0	66*	-16	-29	0	1
CCN(Cc1ccccc1)C(=O)COc1cc(=O)n(CC)c2ccccc12	-9	58*	-12	-11	-2	1
CCOc1ccc(-c2c(C(=O)N/N=C(\C)c3ccco3)nnn2-c2nonc2N)cc1	-19	14	-10	-12	26*	23*
O=C(NCC(c1ccco1)N1CCCCC1)c1ccc([N+](=O)[O-])s1 (configuration not stated)	-5	56*	-22	-36	0	0
CC[C@@H]1C/C=C\Cc2ccccc2[C@H](C(=O)C[C@@H](O)CC(C)=O)OC1=O	0	10	-11	13	0	1
Cc1c(-n2c(CN3C(=O)c4ccccc4C3=O)nc3ccccc3c2=O)c(=O)n(-c2ccccc2)n1C	-6	14	10	1	0	1
Cc1ccc(-c2nc3ncccc3o2)cc1NC(=O)c1cc2ccccc2o1	1	-2	-8	-24	-1	-1
CCCc1n(CC)c2ccccc2[n+]1CC(O)COC1CCCCC1 (configuration not stated)	4	5	-6	4	0	0
O=c1c2cc(F)ccc2sn1-c1ccccc1	-9	29	72*	46	18	14
O=C(COc1ccc(-c2nnco2)cc1)N1CCOCC1	-3	14	-3	-3	1	1
COc1cccc(-c2c(C(=O)N/N=C/c3cccs3)nnn2-c2nonc2N)c1	-8	21	-14	-22	21*	28*
Cc1csc(NC(=O)c2cc3c(s2)-c2ccccc2OC3)n1	-10	69*	0	10	-1	4
COC(=O)[C@H](C)N1C/C=C\COc2c(Cl)cc(Cl)cc2S1(=O)=O	.	17	-11	-8	.	.

Screening results (PubChem)
